# Screens from PubChem.
# JNK3 blocker – blocks human JNK3 kinase activity. P53779. purified JNK3 kinase activity, HTS. inhibition, % at 8 µM. 0.61% of 60,000 active. AID 746; in the data active = inhibition above about 17%;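 also: 0% = DMSO and 100% = reference inhibitor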
# M1 antagonist – M1 muscarinic receptor (rat) antagonism; P08482; CHO-M1 cells, Fluo-4 calcium, ACh EC80 antagonist mode; stronger effect = lower value; B-score at 10 µM; 3.4% of 64,000 active; AID 628;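 active = calcium fluorescence response, raw or row-and-column corrected B-score, differing from the plate sample mean either way at a set confidence level, mostly lower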
# Target sequence (P08482 whole entry, looked up): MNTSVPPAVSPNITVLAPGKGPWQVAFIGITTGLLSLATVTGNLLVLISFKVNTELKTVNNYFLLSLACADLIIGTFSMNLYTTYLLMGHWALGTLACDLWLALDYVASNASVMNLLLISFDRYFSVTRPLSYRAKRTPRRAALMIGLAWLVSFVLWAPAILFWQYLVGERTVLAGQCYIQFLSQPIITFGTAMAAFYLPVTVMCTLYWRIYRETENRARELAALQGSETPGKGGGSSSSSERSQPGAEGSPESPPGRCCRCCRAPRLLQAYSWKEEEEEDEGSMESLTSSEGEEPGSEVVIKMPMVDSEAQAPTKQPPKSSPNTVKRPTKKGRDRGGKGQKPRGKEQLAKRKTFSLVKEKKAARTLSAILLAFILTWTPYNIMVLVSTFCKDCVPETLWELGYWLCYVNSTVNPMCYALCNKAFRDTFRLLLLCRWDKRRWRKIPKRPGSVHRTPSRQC
# HEK293 NFkB inh – lowers PMA/ionomycin-induced NF-kB signal in HEK293 cells; HEK-293 NF-kB luciferase reporter, luminescence; inhibition, % at 3 µM; 0.21% of 62,000 active;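 active = inhibition above the mean of all tested compounds plus 3 SD, cut at about 40% in these data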;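 also: 0% = stimulated DMSO wells and 100% = 10 µM reference inhibitor 5653914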
#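 System – HEK-293 cells with stable firefly luciferase reporter driven by four HIV NF-kB elements · Doses – one dose, 3 µM · Schedule – 1 h compound pre-incubation, 16 h PMA/ionomycin at 37 °C · Technique – luminescence from luciferase substrate reagent · Measure – percent inhibition normalized per plate to DMSO and reference-inhibitor controls · Replicates – tested once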
# M1 agonist – M1 muscarinic receptor agonism; CHO-M1 cells, Fluo-4 calcium fluorescence, agonist mode; stronger effect = higher value; B-score at 10 µM; 3% of 64,000 active; AID 626;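 active = fluorescence rise, raw or as B-score row- and column-corrected plate score, outside the 99.7% band of its plate's samples, either direction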
# BAP1 inh – inhibitors of human BAP1 deubiquitinase; Q92560; recombinant BAP1, Ub-AMC hydrolysis fluorescence kinetic; stronger effect = lower value; 0.48% of 72,000 active; AID 436; calls only at 20 µM;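 active = activity remaining at or below 50% of control, provided the compound also passes the data quality filters; inactive = the rest, including low values that fail the filters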;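 also: 100% = DMSO wells rate and 0% = substrate alone blank rate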
# HER2 expr 66K – inhibitors of human Her2 kinase expression; P04626; SKBR-3 HER2 protein level, AlphaScreen, 18-24 h; stronger effect = lower value; HER2 level % of control, % at 10 µM; 0.69% of 65,000 active; AID 645;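 active = HER2 level under 5% of the carrier-only control; inconclusive = no clear call, values can overlap the other calls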;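 also: 100% = DMSO carrier and 0% = 500 nM PU-H71 HSP90 inhibitor; lower value means stronger loss of Her2 protein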
# M1 agonist conf – confirmation of rat M1 muscarinic receptor agonists. shares compounds with M1 agonist. CHO-M1 cells, Fluo-4 calcium fluorescence, agonist mode; actives lie on both sides. fluorescence change (max-min) at 10 µM. 19% of 1,700 active. AID 1488;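 active = fluorescence change differs from the solvent-only DMSO control mean at a set confidence level in both duplicate runs; inconclusive = differs from solvent-only control mean in just one of two runs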;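 also: an EC20 dose of acetylcholine follows compound addition during the same imaging run; raw fluorescence intensity difference in instrument units with no normalization to controls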
# M4 ag counter – activates rat M4 receptor in counter-screen for M1 agonists; shares compounds with M1 agonist; CHO M4/Gqi5 cells, Fluo-4 calcium fluorescence, agonist mode; actives lie on both sides; fluorescence change (max-min) at 10 µM; 9% of 1,700 active;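 active = fluorescence change differing from the plate's solvent-only control wells at 99.7% confidence in both duplicates, whether higher or lower; inconclusive = differs from solvent controls in only one of two duplicates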
# * = called active by the depositor; i = inactive; ? = inconclusive; · = not tested or not shown. Rows were chosen to be rich in hits. Some 6.6% of all compounds tested hit in one or more screens of this group.
SMILES,JNK3 blocker,M1 antagonist,HEK293 NFkB inh,M1 agonist,BAP1 inh,HER2 expr 66K,M1 agonist conf,M4 ag counter
Cc1cccc(CN(C)CCc2ccccn2)c1,5,-0.75,5,0.77,i,127,·,·
O=C(Nc1cccc(-c2nc3ncccc3o2)c1)c1cc2ccccc2o1,5,-0.098,-2,6*,i,114,-18,?
CN1CCCc2cc3c(C(F)(F)F)cc(=O)oc3nc21,2,-17*,13,429*,i,98,2526*,2146*
CCOC(=O)N1CCN(CC(O)COc2ccccc2C(C)C)CC1 (configuration not stated),1,-1,13,13*,i,118,65*,-6.6
COc1ccccc1N1CCN(C(=O)c2ccc(CS(=O)(=O)c3ccccc3OC)o2)CC1,-11,-0.71,1,4.5*,i,130,-13,?
O=C(c1cccs1)c1no[n+]([O-])c1C(=O)c1cccs1,-4,-3.2*,19,12*,i,9,21,-3.2
COc1ccc(S(=O)(=O)Cc2ccc(C(=O)N3CCN(c4ccc(Cl)cc4)CC3)o2)cc1,3,-0.46,11,2.3*,i,82,-4.3,-10
CC(=O)c1ccc(OCC(O)CN2CCN(Cc3ccccc3)CC2)cc1 (configuration not stated),4,0.0054,-4,1.3,i,94,·,·
Cc1ccc(C)c2c1-c1ccccc1S(=O)(=O)N2S(=O)(=O)c1ccccc1,·,·,·,·,i,·,·,·
Cc1cc(NC(=O)CSc2nnc(-c3ccoc3C)o2)no1,2,0.39,26,-3.7*,i,98,?,-54
COc1ccc(CCNc2nc(C)nc3c2oc2ccccc23)cc1OC,·,-2.3*,21,18*,·,·,-0.11,?
CCc1ccc(C2C(C(=O)OC)=C(C)NC(C)=C2C(=O)OC)cc1,·,·,·,·,i,·,·,·
CCOc1cc(C2C(C#N)=C(N)OC(C)=C2C(C)=O)cc(Br)c1O (configuration not stated),-1,-0.027,5,23*,i,99,180*,170*
COc1ccc(OC)c(N/C(C)=C/C(=O)c2ccc(C)o2)c1,-7,0,10,5.9*,i,150,?,-43
COc1cccc(C2C(N3C(=O)c4ccccc4C3=O)C(=O)N2c2ccccc2OC)c1 (configuration not stated),·,·,·,·,i,·,·,·
COc1ccc2sc(C(=O)O)c(Br)c2c1,·,·,·,·,i,·,·,·
CCOC(=O)c1c(CN2CCN(C)CC2)oc2ccc(O)cc12,0,-1,2,0.076,i,111,·,·
Cc1cc(Cl)ccc1OCC(O)CN1CCCCC1C (configuration not stated),·,·,·,·,i,·,·,·
COc1ccc(C2=CC(c3c(C)nn(-c4ccccc4)c3Cl)n3nnnc3N2)cc1OC (configuration not stated),-6,1.8,0,5.5*,i,44,38,8.5
CCCCN1C(=O)C(=O)c2cc(Br)ccc21,·,·,·,·,i,·,·,·
O=C1c2cccc([N+](=O)[O-])c2C(=O)N1C1C(=O)N(c2cccc(C(F)(F)F)c2)C1c1ccc(F)cc1 (configuration not stated),·,·,·,·,i,·,·,·
COc1cc2c(=O)nc3n(c2cc1OC)C(c1ccccc1)N=C(N)N3 (configuration not stated),4,-1.2,2,2.4*,i,94,-17,-38
CCCCCNC(=O)C(C#N)c1nc2ccccc2nc1N1CCCC1 (configuration not stated),-3,-2.4*,6,282*,i,-23*,1609*,1437*
O=C(O)c1cccc(N2C(=O)c3cccc4c([N+](=O)[O-])ccc(c34)C2=O)c1,·,·,·,·,i,·,·,·
COc1ccc2cc(C(=O)NCc3ccco3)c(=Nc3ccc(C(=O)O)cc3)oc2c1,-7,-0.02,48*,2.7*,i,77,?,-68
SMILES,JNK3 blocker,M1 antagonist,HEK293 NFkB inh,M1 agonist,BAP1 inh,HER2 expr 66K,M1 agonist conf,M4 ag counter
CCOc1cc(C(=S)N2CCOCC2)ccc1OC(=O)c1ccc(Cl)cc1,·,·,·,·,i,·,·,·
Cc1ccc(N(C(=O)Nc2ccccc2)C2=NCC(C)S2)cc1 (configuration not stated),2,0.22,0,-0.63,i,165,·,·
CCn1c(C)nc2cc(S(=O)(=O)C(F)(F)C(F)C(F)(F)F)ccc21 (configuration not stated),-2,-1.9,10,4.7*,i,107,-7.4,?
CCCSc1nnc(NC(=O)Nc2ccc(F)cc2)s1,10,-0.88,·,3.4*,·,56,-7.2,-14
CC(C)CN(CC(C)C)S(=O)(=O)c1ccc(C(=O)Nc2nc3c(s2)CC(C)CC3)cc1 (configuration not stated),·,·,·,·,i,·,·,·
COc1ccc(C2C3=C(CC(C)(C)CC3=O)Nc3c2c(=O)[nH]c(=O)n3Cc2ccccc2)cc1OC (configuration not stated),-1,-1.1,10,9.9*,i,90,28,8.1
O=C(NCc1ccco1)C(Cc1ccccc1)N1C(=O)C2C3C=CC(C3)C2C1=O (configuration not stated),-2,-0.89,12,4.5*,i,100,?,-45
CCOc1ccc(NC(=O)Nc2ccc3c(c2)N(C)C(=O)CS3)cc1,-2,0.0026,9,-0.77,i,83,·,·
COCCn1c(C)cc(C(=O)COc2nc3ccccc3nc2C)c1C,0,1,22,5.2*,i,89,-9.6,-14
Cc1noc(C)c1COC(=O)c1ccc2c(c1)OCO2,-5,0.12,10,-0.55,i,108,·,·
O=C(CCC1CCCCC1)N1CCN(Cc2ccc3c(c2)OCO3)CC1,8,-0.75,10,6.1*,i,64,-12,?
CC(=O)C1C(=O)CC(C)(O)C(C(C)=O)C1C=Cc1ccccc1 (configuration not stated),·,·,·,·,i,·,·,·
Cc1ccc(S(=O)(=O)/C(C#N)=C/c2c(N3CCN(C)CC3)nc3c(C)cccn3c2=O)cc1,-3,0.75,·,8.6,i,91,·,·
O=C(NCCn1cccc1)c1cccc2ccccc12,-2,-0.013,18,5.7*,i,179,-31*,-54
CCN(CC)c1nc2ccccc2nc1C(C#N)C(=O)NCCc1ccccc1 (configuration not stated),-3,-1,-1,219*,i,103,2068*,1724*
